These results are taken from ChEMBL document CHEMBL4513216, “Probing the Open Global Health Chemical Diversity Library for Multistage-Active Starting Points for Next-Generation Antimalarials” (ACS Infect Dis, 2020).

This series is described as follows: Toxicity liver stage against HepG2, at 10uM. The format is cell-based. The arrangement: test concentration 10 uM, cell line HepG2-A16-CD81EGFP. The following applies: human, HepG2-A16-CD81EGFP cells; read-out: INHIBITION
A digest of the protocol: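 Uninfected HepG2-A16-CD81EGFP cells, 3 × 10^3 per well, 1536-well, plated on prespotted compound at 10 μM final, parasite-free screening media added to match infected plates; puromycin 10 μM positive, DMSO 0.5% negative; run in parallel with 48 h PbLuc assay at 37 °C, 5% CO2; viability by CellTiter-Glo luminescence, normalized to controls.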
On to `O=C1[C@H]2CCCC[C@H]2C(=O)N1c1cnn(Cc2cccc(F)c2)c1`, for which the cytotoxicity at 10 µM is -5.24%.
Take `Cn1c2ccc(F)cc2c2ncn(CCN3CCOCC3)c(=O)c21`: the cytotoxicity at 10 µM turned out to be 18.2%.
To `Nc1nc(CN2CCCC2Cn2cncn2)nc2ccccc12` (stereo not given) belongs -11.7%.
As for `COc1cc(CNC(=O)NCc2c(C)cc(C)[nH]c2=O)ccc1C`, the figure is -11.5%; as for `COC1CCN(C(=O)C2CCCC2)CC(=O)N(C)c2ccccc21` (stereo not given), -8.88%; as for `CCOc1ccc2[nH]c(=O)c(CN3CCCC3c3ccccn3)cc2c1` (stereo not given), -7.04%.
For `C=C(C)CN(CC)Cc1nc(C)no1`, the cytotoxicity at 10 µM was -15.8%.
To `O=C(C1CCC1)N1CCCn2nc(CNc3ncccn3)cc2C1` belongs -123%.
With `O=C(NCCCSC1CCCCC1)C1NCCc2[nH]cnc21` (stereo not given), the cytotoxicity at 10 µM was -0.283%.
To `Cc1noc(C)c1CNC(=O)N(C1CC1)C(C)c1ccco1` (stereo not given) belongs 5.68%; to `CCOc1ccc(C#N)cc1NC(=O)N1CCC(N2CCCC2)C1` (stereo not given), -7.35%.
For the compound `Cc1ccnn1-c1ccc(C(=O)N2CCCC(n3ccnc3)C2)cc1` (stereo not given), the cytotoxicity at 10 µM was -18.2%.
To `Cc1nn(C)c(C)c1CC(=O)N1CCCC(n2cccn2)C1` (stereo not given) belongs -13.7%; to `CC(O)CNc1ccc(C#N)cc1C(F)(F)F` (stereo not given), -42.7%.
Regarding `CN1N=C(C(=O)N(Cc2ccco2)C2CCCC2)CCC1=O`, the cytotoxicity at 10 µM was -144%.
Turning to `Cc1cccc(C(=O)N2CCCN(Cc3cscn3)CC2)c1`, the cytotoxicity at 10 µM was -18.1%.
Consider `CCCN1CC[C@@H]2OC[C@H](C(=O)Nc3cccnc3)C[C@@H]2C1`, for which the cytotoxicity at 10 µM was 5.7%.
As for `O=C(c1ccsc1)N1CCc2nnc(COc3cncnc3)n2CC1`, the figure is 1.72%.
Consider `O=C(c1ccco1)N1CCC[C@]2(C[C@H](Oc3ncccc3F)CO2)C1`, for which the cytotoxicity at 10 µM was 2.49%.
Turning to `O=C1CC2(CCN(c3nncs3)C2)CN1c1ccc2c(c1)OCCO2` (stereo not given), the cytotoxicity at 10 µM came out at 6.66%.
As for `CCS(=O)(=O)N1CCC2(COCc3cnc(N4CCOCC4)nc32)C1` (stereo not given), the figure is -4.92%; as for `CC1=N[C@@]2(CC[C@@H]3CN(S(=O)(=O)CC(C)C)C[C@@H]32)C(=O)N1C`, -84.6%.
As for `O=C(C1CCN(c2ccnc3ccc(Br)cc23)CC1)N1CCOCC1`, the figure is 15.6%.
To `CNC(=O)c1cccnc1NCc1ccc(Cn2cccn2)cc1` belongs 17.9%; to `c1cncc(CN2CCc3c(nnn3CC3CC3)C2COCC2CC2)c1` (stereo not given), 3.88%.
As for `COc1c(C2CCCN2CC(=O)N(C)Cc2ccco2)c(C)nn1C` (stereo not given), the cytotoxicity at 10 µM is -3.13%.
As for `Cc1noc(C)c1CN1CCN(Cc2nccn2C)CC1`, the cytotoxicity at 10 µM was -4.93%.
As for `Cc1ccc(C(=O)N2CC(C(N)=O)O[C@H](C)C2)c(C)c1` (stereo not given in full), the figure is -0.29%.
For the compound `O=C(c1ccoc1)N1CCC2(C1)CN(c1nccs1)C2`, the cytotoxicity at 10 µM is 1.07%.
Regarding `Cc1nc(C2CCCN(C(=O)Cn3ccccc3=O)C2)no1` (stereo not given), the cytotoxicity at 10 µM was -9.37%.
On to `CCC(=O)N1CCC(c2nnc(Cn3cccn3)n2C2CC2)CC1`, for which the cytotoxicity at 10 µM was -12.6%.
To `Cc1nc(NC2(CN3CCCCC3)CCCCC2)c2cnn(C)c2n1` belongs 3.94%; to `Cc1ccccc1C1(CN)CCOCC1`, 7.93%; to `CCc1ccc(C(=O)Nc2ccc(CC3CC(=O)NC3=O)cc2)s1` (stereo not given), -0.95%.
To `Cc1ncsc1CN1C[C@@H]2CCCO[C@@H]2[C@H](Nc2ccccn2)C1` belongs 2.31%.
For the compound `CC1=C[C@@H](CN2CCC(CO)CC2)[C@H](C(C)C)C[C@H]1Cc1nnc(C)o1`, the cytotoxicity at 10 µM turned out to be 8.24%.
As for `CCc1cc(N[C@@H]2CC[C@@H](N)C2)n2nc(C)c(C)c2n1`, the figure is 2.2%.
In the case of `O=C(NCCc1cc(F)ccc1F)NCC(O)C1CC1` (stereo not given), the cytotoxicity at 10 µM is -2.99%.
To `COc1cccc(-c2ncc(CN3CC[C@@H]4CC[C@H](C3)N4)s2)c1` belongs -12.4%.
As for `O=C(NC1CCCC1)C1(Cc2cc(C3CCOC3)no2)CCNCC1` (stereo not given), the figure is -1.57%.
As for `Clc1snnc1CN1CCCC(Cn2cncn2)C1` (stereo not given), the cytotoxicity at 10 µM was -7.67%.
For the compound `Cc1noc(C)c1C(=O)N1CCCN(Cc2nccn2C(C)C)CC1`, the cytotoxicity at 10 µM was -3.92%.
As for `CCCc1nnc(N2CC[C@@](O)(C3CCOCC3)[C@H](C)C2)s1`, the figure is 8.26%; as for `CC(C)c1nc2c(n1C)CCN(Cc1cccc(OCC(N)=O)c1)C2`, -7.24%; as for `COCCO[C@@H]1CCN(C(=O)c2occc2C)[C@H]1Cc1cnn(C)c1`, 5.1%.
To `Cc1nonc1N1CCN(Cc2nc(CC3CC3)no2)CC1` belongs 9.34%.
As for `Cn1cc(Br)cc1C(=O)NCC(C)(O)c1ccsc1` (stereo not given), the figure is -49%; as for `COCCO[C@H]1CCN(C(=O)C2CCOCC2)[C@H]1Cc1ccncc1`, 4.32%.
With `NCC1CCC(C(NC(=O)CC2CCCCC2)c2ccccn2)CC1` (stereo not given), the cytotoxicity at 10 µM is -7.19%.
As for `COCCN(CCOC)C(=O)c1ccn(-c2ccc3ccccn23)n1`, the figure is 7.22%; as for `CCN(CC)Cc1nc2c(o1)CN(S(=O)(=O)c1cccs1)C2`, -117%; as for `CS(=O)(=O)N1CCC2(CC1)CN(CCn1cccn1)C(=O)CO2`, -2.79%.
Turning to `Cc1nn(CCO)cc1CN1CCC(N2CCC(O)CC2)CC1`, the cytotoxicity at 10 µM is -0.931%.
As for `O=C(Nc1ccccc1)c1ccc(NCc2nccs2)nn1`, the figure is 5.62%; as for `CC(C)(O)CN1CCN(C(=O)c2ccn(-c3cccc(F)c3)n2)CC1`, -3.53%; as for `CSc1ccc(OC(C)C(=O)Nc2cc(C)n[nH]2)cc1` (stereo not given), 8.64%.
`COc1cccc(CNCC2(COc3cccnc3)C[C@@H](O)[C@@H](O)C2)c1` (stereo not given in full): the cytotoxicity at 10 µM was -5.57%.
For `Cc1nn(C)c2nc(-c3ccccn3)nc(NC[C@@H]3CCCO3)c12`, the cytotoxicity at 10 µM stood at 7.49%.
Regarding `CN(C)C(=O)CN1CCOCC2(CCN(c3ncc(F)cn3)CC2)C1`, the cytotoxicity at 10 µM came out at 0.419%.
To `Cc1n[nH]c(C2CN(CC(=O)NCCc3ccc(F)cc3)CCO2)n1` (stereo not given) belongs -8.13%; to `Cc1cc(C2CCCN2Cc2ccc(S(=O)(=O)N3CCCC3)o2)on1` (stereo not given), -11.9%; to `Cc1ccc(N2CCC3(CCN(C(=O)c4ccnnc4)CC3)CC2)nn1`, 3.94%.
`O=C(CN1C(=O)CCC1=O)N1CCC(CSCc2ccco2)CC1`: the cytotoxicity at 10 µM is -8%.
As for `O=C(C1CCC1)N1CCC(=O)N(C2CC2)Cc2cc(F)ccc21`, the figure is -7.76%; as for `COc1ncccc1CN1C[C@@H]2C[C@@H](C(=O)NCC3CC3)N(C)[C@@H]2C1`, 1.2%; as for `CN(CCCNC(=O)CN1CCS(=O)(=O)CC1)c1ccccc1`, -4.65%.
For the compound `CC(C)N1CC[C@H](c2nnc(Cc3c[nH]c4ccccc34)o2)C1`, the cytotoxicity at 10 µM was -9.04%.
To `CCOCC(=O)N1CCC2(CC1)COCCN2CCOC` belongs 8.37%; to `COc1ccc(CCNC(=O)C(C)Nc2ccc(C)c(C)c2)cc1` (stereo not given), 2.7%.
Take `Cc1cc(NC2CC3(CCN(Cc4cscn4)C3)C2)ncn1` (stereo not given): the cytotoxicity at 10 µM is -2.13%.
As for `Cc1nnnn1-c1cc(NCc2cccc(C#N)c2)ccc1F`, the cytotoxicity at 10 µM is 7.09%.
As for `CCNC(=O)c1cn(C(C)(C)C)c2ncccc12`, the figure is -1.28%; as for `COCCn1ccc2cc(C(=O)NC3CCOC(C)(C)C3)ccc21` (stereo not given), -0.508%.
To `CN(C)C(=O)N1CCCC2(CCN(Cc3ccncc3)C2)C1` (stereo not given) belongs 7.61%; to `CCNc1cc2c(nn1)CCN(C(=O)c1nccnc1N)C2`, -16.4%.
With `Cc1ccnc(NC(=O)c2ccc(-n3ncc(C#N)c3N)cc2)c1`, the cytotoxicity at 10 µM turned out to be 1.22%.
As for `Cc1ccc(NC2CCN(C(=O)c3cccc4[nH]ncc34)CC2)nn1`, the figure is -13.7%; as for `Cc1ccc(CC(=O)NC2CCN(c3cccc(Cl)c3)C2)cn1` (stereo not given), 2.49%; as for `CCc1cnc(N2C[C@H](OCc3csc(C)n3)[C@H]3COC[C@H]32)nc1`, -2.51%.
To `COC(=O)[C@@H](NC(=O)c1coc(COc2cccc(F)c2F)n1)C(C)C` belongs 1.31%; to `Cc1ccc(N2CCCC(c3[nH]ncc3-c3ccccc3)C2)nn1` (stereo not given), 2.51%; to `Cc1noc(CC2CCN(C(=O)C(c3ccccc3C)N(C)C)CC2)n1` (stereo not given), 1.86%.
As for `O=C(NCc1ccccn1)[C@]12COC[C@H]1CN(C1CCC1)C2`, the figure is -6.82%.
As for `N#Cc1ccc(CS(=O)(=O)NC(=O)c2ccc(C#N)cc2)cc1`, the cytotoxicity at 10 µM turned out to be 5.47%.
Consider `CCn1nc(C)cc1C(=O)N1C[C@@H](CN(C)C)[C@@H](CO)C1`, for which the cytotoxicity at 10 µM came out at 3.3%.
As for `COC(=O)CCC(=O)N1CCC2(CN(Cc3ccccc3)C2)C1`, the figure is 12.3%; as for `Cn1cc(C[C@H]2[C@H](N3CCOCC3)CCN2C2CCOCC2)cn1`, 5.13%.
In the case of `CNc1nccnc1C1CN(Cc2ccc(OCC(=O)O)cc2)CCO1` (stereo not given), the cytotoxicity at 10 µM is -5.73%.
With `CC(C)C(Sc1nccn1C1CC1)C(=O)NCc1cccnc1` (stereo not given), the cytotoxicity at 10 µM was -5.83%.
To `Cc1nc(C2CCCN(C(=O)CCCn3ccnc3C)C2)no1` (stereo not given) belongs -13.4%; to `CC(C)(C)c1coc([C@@H]2COCCN2Cc2c[nH]cn2)n1`, 1.21%.
In the case of `CCOC1CCCN(C(=O)c2cnc3c(cnn3C3CCCC3)c2)C1` (stereo not given), the cytotoxicity at 10 µM is -3.74%.
As for `CCN1CC(C(=O)NCCc2csc(-c3ccncc3)n2)CC1=O` (stereo not given), the figure is -5.64%; as for `CN(Cc1cc(Br)cs1)Cc1nnsc1Cl`, -7.38%; as for `CCc1nnc2n1CCN(C(=O)c1ccc(-c3ccco3)[nH]c1=O)C2`, -11.5%.
